What was measured:
Format in all cases: functional
Conditions in all cases: read-out: DIZ
[1] = Antibacterial activity against Xanthomonas campestris pvs. at 10 ug/disc after 24 hrs by disc diffusion method
Method in brief: (§1)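 Disc diffusion assay. Discs were held at 4 °C for 2 h so the compounds could diffuse, then incubated at 28 °C. Inhibition zone diameters were measured in mm after 24 h. Each compound was tested in triplicate.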

[2] = test system: Bacillus subtilis; experiment: Antibacterial activity against Bacillus subtilis at 10 ug/disc after 24 hrs by disc diffusion method; method in brief: as §1
[3] = test system: Xanthomonas oryzae; experiment: Antibacterial activity against Xanthomonas oryzae at 10 ug/disc after 24 hrs by disc diffusion method
[4] = test system: Pseudomonas fluorescens; experiment: Antibacterial activity against Pseudomonas fluorescens at 10 ug/disc after 24 hrs by disc diffusion method; method in brief: as §1
[5] = test system: Escherichia coli; experiment: Antibacterial activity against Escherichia coli at 10 ug/disc after 24 hrs by disc diffusion method; method in brief: as §1

Structure (SMILES) | zone of inhibition at 10 µg/disc [1] [mm] | zone of inhibition at 10 µg/disc [2] [mm] | zone of inhibition at 10 µg/disc [3] [mm] | zone of inhibition at 10 µg/disc [4] [mm] | zone of inhibition at 10 µg/disc [5] [mm]
O=C(CCCc1nc2ccccc2c(=O)[nH]1)N[C@@H](CCCCNC(=O)Nc1cccc(F)c1)C(=O)O | 34 | 35 | 36 | 35 | 36
CN[C@@H]1[C@H](O[C@H]2[C@H](O[C@H]3[C@H](O)[C@@H](O)[C@H](N=C(N)N)[C@@H](O)[C@@H]3N=C(N)N)O[C@@H](C)[C@]2(O)C=O)O[C@@H](CO)[C@H](O)[C@H]1O [STREPTOMYCIN] | – | 17 | – | 23 | 21
NCCCC[C@H](NC(=O)CCCc1nc2ccccc2c(=O)[nH]1)C(=O)O | 13 | 14 | 12 | 12 | 10
CC(=O)NCCCC[C@H](NC(=O)CCCc1nc2ccccc2c(=O)[nH]1)C(=O)O | 14 | 10 | 12 | 10 | 11
O=C(CCc1nc2ccccc2c(=O)[nH]1)N[C@@H](CCCCNC(=S)Nc1cccc(F)c1)C(=O)O | 36 | 36 | 36 | 34 | 38
COC(=O)[C@H](CCCCNC(=O)OC(C)(C)C)NC(=O)CCCc1nc2ccccc2c(=O)[nH]1 | 7 | 6 | 9 | 8 | 8
COC(=O)[C@H](CCCCNS(C)(=O)=O)NC(=O)CCc1nc2ccccc2c(=O)[nH]1 | 8 | 8 | 11 | 9 | 6
O=C(CCCc1nc2ccccc2c(=O)[nH]1)N[C@@H](CCCCNC(=S)Nc1cccc(F)c1)C(=O)O | 33 | 34 | 34 | 32 | 32
COC(=O)[C@H](CCCCNS(C)(=O)=O)NC(=O)CCCc1nc2ccccc2c(=O)[nH]1 | 12 | 11 | 11 | 11 | 9
COC(=O)[C@H](CCCCNC(=S)Nc1cccc(F)c1)NC(=O)CCCc1nc2ccccc2c(=O)[nH]1 | 34 | 34 | 36 | 33 | 35
CC(C)(C)OC(=O)NCCCC[C@H](NC(=O)CCCc1nc2ccccc2c(=O)[nH]1)C(=O)O | 12 | 9 | 11 | 11 | 10
COC(=O)[C@H](CCCCNC(C)=O)NC(=O)CCCc1nc2ccccc2c(=O)[nH]1 | 6 | 8 | 8 | 7 | 9
COC(=O)[C@H](CCCCNC(=O)Nc1ccc(Cl)cc1)NC(=O)CCCc1nc2ccccc2c(=O)[nH]1 | 28 | 25 | 30 | 29 | 26
COC(=O)[C@H](CCCCN)NC(=O)CCCc1nc2ccccc2c(=O)[nH]1 | 12 | 10 | 12 | 10 | 9
COC(=O)[C@H](CCCCNC(=O)Nc1cccc(F)c1)NC(=O)CCCc1nc2ccccc2c(=O)[nH]1 | 36 | 36 | 35 | 34 | 35
COC(=O)[C@H](CCCCNC(=S)Nc1ccccc1C)NC(=O)CCCc1nc2ccccc2c(=O)[nH]1 | 25 | 22 | 24 | 23 | 23
O=C(CCc1nc2ccccc2c(=O)[nH]1)N[C@@H](CCCCNC(=O)Nc1ccc(Cl)cc1)C(=O)O | 30 | 28 | 30 | 32 | 30
CS(=O)(=O)NCCCC[C@H](NC(=O)CCc1nc2ccccc2c(=O)[nH]1)C(=O)O | 10 | 9 | 10 | 12 | 9

Structure (SMILES) | zone of inhibition at 10 µg/disc [1] [mm] | zone of inhibition at 10 µg/disc [2] [mm] | zone of inhibition at 10 µg/disc [3] [mm] | zone of inhibition at 10 µg/disc [4] [mm] | zone of inhibition at 10 µg/disc [5] [mm]
COC(=O)[C@H](CCCCNC(=O)Nc1cccc(F)c1)NC(=O)CCc1nc2ccccc2c(=O)[nH]1 | 37 | 35 | 36 | 36 | 36
COC(=O)[C@H](CCCCN)NC(=O)CCc1nc2ccccc2c(=O)[nH]1 | 9 | 6 | 10 | 10 | 8
Cc1cc(F)ccc1NC(=S)NCCCC[C@H](NC(=O)CCCc1nc2ccccc2c(=O)[nH]1)C(=O)O | 32 | 33 | 33 | 34 | 34
CN(C)[C@@H]1C(O)=C(C(N)=O)C(=O)[C@@]2(O)C(O)=C3C(=O)c4c(O)cccc4[C@@](C)(O)[C@H]3C[C@@H]12 [TETRACYCLINE] | 19 | – | 18 | – | –
COC(=O)[C@H](CCCCNC(=O)Nc1ccc(OC)cc1)NC(=O)CCCc1nc2ccccc2c(=O)[nH]1 | 24 | 20 | 25 | 22 | 21
CC(=O)NCCCC[C@H](NC(=O)CCc1nc2ccccc2c(=O)[nH]1)C(=O)O | 12 | 11 | 14 | 13 | 10
Cc1ccccc1NC(=S)NCCCC[C@H](NC(=O)CCCc1nc2ccccc2c(=O)[nH]1)C(=O)O | 26 | 23 | 25 | 25 | 24
COc1ccc(NC(=O)NCCCC[C@H](NC(=O)CCc2nc3ccccc3c(=O)[nH]2)C(=O)O)cc1 | 28 | 24 | 28 | 27 | 25
COc1ccc(NC(=O)NCCCC[C@H](NC(=O)CCCc2nc3ccccc3c(=O)[nH]2)C(=O)O)cc1 | 25 | 22 | 26 | 23 | 24
COC(=O)[C@H](CCCCNC(=O)Nc1ccc(OC)cc1)NC(=O)CCc1nc2ccccc2c(=O)[nH]1 | 26 | 22 | 28 | 25 | 23
Cc1cc(F)ccc1NC(=S)NCCCC[C@H](NC(=O)CCc1nc2ccccc2c(=O)[nH]1)C(=O)O | 34 | 34 | 35 | 35 | 33
O=C(CCCc1nc2ccccc2c(=O)[nH]1)N[C@@H](CCCCNC(=O)Nc1ccc(Cl)cc1)C(=O)O | 28 | 29 | 29 | 30 | 28
COC(=O)[C@H](CCCCNC(=S)Nc1ccc(F)cc1C)NC(=O)CCc1nc2ccccc2c(=O)[nH]1 | 33 | 33 | 34 | 34 | 32
NCCCC[C@H](NC(=O)CCc1nc2ccccc2c(=O)[nH]1)C(=O)O | 10 | 8 | 9 | 10 | 9
COC(=O)[C@H](CCCCNC(=O)OC(C)(C)C)NC(=O)CCc1nc2ccccc2c(=O)[nH]1 | 12 | 8 | 12 | 11 | 9
COC(=O)[C@H](CCCCNC(=S)Nc1ccccc1C)NC(=O)CCc1nc2ccccc2c(=O)[nH]1 | 27 | 23 | 26 | 24 | 22
Cc1ccccc1NC(=S)NCCCC[C@H](NC(=O)CCc1nc2ccccc2c(=O)[nH]1)C(=O)O | 28 | 23 | 28 | 25 | 23
COC(=O)[C@H](CCCCNC(=S)Nc1cccc(F)c1)NC(=O)CCc1nc2ccccc2c(=O)[nH]1 | 38 | 36 | 35 | 36 | 38
